# In the library only some 5.8% were active in any assay of this set; here they are far more common.
# Pf Dd2 growth: P. falciparum Dd2 growth inhibition; SYBR Green, 72 h; active compounds read low; activity change, % at 10 µM; actives 2.3% (n = 94,000); in the data active means activity change below about -80%; inconclusive means no clear call, values can overlap the other calls
# KDM4C inh: blocks human GASC-1 (KDM4C) demethylase activity; Q9H3R0; inhibition, % at 12.5 µM; actives 0.15% (n = 96,000); GST-KDM4C 2-372, H3K9me3 peptide, LANCE TR-FRET; AID 720574;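 active means mean replicate inhibition above about 25%, with at least 55% of replicates also reaching it, limit read from the data, passing the limit was not always enough; inconclusive means only one of those two conditions met; inactive means neither condition met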
#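 System: N-terminal GST-fused human GASC-1 (KDM4C) fragment, residues 2-372; amount: enzyme final amount 10 nM; incubation: reaction 30 min RT, detection step 1 h RT; medium: HEPES buffer, pH 7.5, plus ascorbate; technique: LANCE TR-FRET, Eu antibody, ULight-streptavidin, EDTA, ex 340 nm, em 618/671 nm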
# T cruzi growth-1: inhibitors of T. cruzi proliferation; actives 5.9% (n = 77,000); T. cruzi beta-gal in NIH3T3, GalScreen luminescence, 90 h; AID 624255; inhibition, % at 8.34 µM;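 active means mean inhibition above about 93%, with at least 55% of replicates each passing it, limit read from the data, passing the limit was not always enough; inconclusive means only one of those two conditions holds; inactive means neither condition holds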
# IDH1 R132H inh: inhibitors of human IDH1 R132H; O75874; IDH1 R132H reductase, diaphorase/resazurin fluorescence, 60 min; inhibition, % at 10 µM; actives 0.18% (n = 70,000); AID 624101; in the data active means inhibition above about 34%; inconclusive means no clear call, values can overlap the other calls; inactive means below about 11%;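 further: 0% = DMSO and 100% = no enzyme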
# Target sequence (O75874 whole entry R132H): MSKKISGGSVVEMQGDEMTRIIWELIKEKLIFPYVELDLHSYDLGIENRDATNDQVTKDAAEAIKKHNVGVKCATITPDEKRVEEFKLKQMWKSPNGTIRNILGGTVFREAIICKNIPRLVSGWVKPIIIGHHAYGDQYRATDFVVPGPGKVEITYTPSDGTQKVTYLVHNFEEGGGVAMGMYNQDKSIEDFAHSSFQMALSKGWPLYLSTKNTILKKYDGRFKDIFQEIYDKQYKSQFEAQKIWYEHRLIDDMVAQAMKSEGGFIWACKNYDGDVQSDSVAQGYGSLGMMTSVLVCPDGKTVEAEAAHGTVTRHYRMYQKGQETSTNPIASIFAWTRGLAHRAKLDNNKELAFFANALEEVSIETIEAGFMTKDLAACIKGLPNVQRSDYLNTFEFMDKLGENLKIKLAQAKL
# T cruzi growth-2: Trypanosoma cruzi proliferation inhibition; shares compounds with T cruzi growth-1; T. cruzi beta-gal in NIH3T3, GalScreen luminescence, 90 h; inhibition, % at 8.35 µM; actives 72% (n = 5,600);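 active means mean replicate inhibition above about 95% and at least 55% of replicates individually reaching it, limit read from the data; inconclusive means only one of the two criteria is met; inactive means neither criterion is met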
# T cruzi growth-3: blocks T. cruzi growth in NIH3T3 host cells; shares compounds with T cruzi growth-1; T. cruzi beta-gal in NIH3T3, GalScreen luminescence, 90 h; inhibition, % at 2.09 µM; actives 21% (n = 5,600); AID 651740;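 active means mean inhibition above about 95%, with at least 55% of replicates also reaching it, limit read from the data; inconclusive means meets just one of the two conditions; inactive means meets neither condition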;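 further: plate controls were neutral control median for no effect and positive control median for full effect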
# 3T3 cytotox: NIH/3T3 (mouse) viability loss; shares compounds with T cruzi growth-1; NIH/3T3 viability, CellTiter-Glo ATP luminescence, 90 h; cytotoxicity (signal decrease), % at 8.35 µM; actives 14% (n = 5,600);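 active means mean signal decrease across replicates above about 35% based on untreated-well scatter, with enough replicates individually passing, limit read from the data; inconclusive means no rule stated though some were filed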;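 further: 0% = median of neutral control wells and 100% = median of positive control wells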
# NIH3T3 tox 2: NIH/3T3 (mouse) viability loss; shares compounds with T cruzi growth-1; NIH/3T3 viability, CellTiter-Glo ATP luminescence, 90 h; inhibition, % at 24.9 µM; actives 56% (n = 5,600);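 active means mean loss of cell viability signal at or above a set limit, and enough replicates individually reaching it; inconclusive means meets only the mean limit or only the replicate share; inactive means meets neither condition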;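 further: 0% = median of neutral control wells and 100% = median of positive control wells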
# Starred values were filed as active, the others as inactive; ? = inconclusive; . = no result shown.
SMILES,Pf Dd2 growth,KDM4C inh,T cruzi growth-1,IDH1 R132H inh,T cruzi growth-2,T cruzi growth-3,3T3 cytotox,NIH3T3 tox 2
N#Cc1cccc(-c2ccc([C@@H]3[C@H]4CN(C(=O)Cc5ccccc5)CCCCN4[C@H]3CO)cc2)c1,-11.7,0.3,90.4,.,.,.,.,.
C=CC1CN2CCC1CC2C(OC(=O)c1ccco1)c1ccnc2ccccc12 (centres undefined),.,.,.,3.7,.,.,.,.
C=CCN1CC[C@]2(C)c3cc(O)ccc3CC1[C@@H]2C,.,.,.,0.2,.,.,.,.
O=C(Cc1ccccc1)N1CCCCN2[C@H](CO)[C@H](c3ccc(-c4ccccc4)cc3)[C@@H]2C1,23.5,-1.7,4.8,.,.,.,.,.
O=C1/C(=C/c2ccccc2)C[C@@]2(O)C3Cc4ccc(O)c5c4[C@@]2(CCN3CC2CC2)[C@H]1O5,.,.,.,0.5,.,.,.,.
COc1ccc(-c2ccc([C@H]3[C@@H](CO)N4CCCCN(C(=O)Cc5ccccc5)C[C@@H]34)cc2)cc1,-51.1,0.0,102.1*,.,106.8*,105.9*,18.7,?
COc1ccc2c(c[n+](C)c3c4cc5c(cc4ccc23)OCO5)c1OC,.,.,.,100.6*,.,.,.,.
OC[C@H]1Nc2ccc(C#Cc3cccnc3)cc2[C@H]2NCC[C@H]21,-88.4*,2.3,.,.,.,.,.,.
COc1ccc2c(c1OC)CN1CCc3cc4c(cc3C1C2)OCO4 (centres undefined),.,.,.,-2.7,.,.,.,.
O=C(Cc1ccncc1)N1CCCCN2[C@H](CO)[C@H](c3ccc(-c4ccncc4)cc3)[C@@H]2C1,-74.7,0.9,101.6*,.,49.6,-24.8,-2.1,-10.3
O=C(Cc1ccncc1)N1CCCCN2[C@@H](CO)[C@@H](c3ccc(C#Cc4ccccc4F)cc3)[C@@H]2C1,-62.1,-0.2,65.9,.,.,.,.,.
Cc1ccc(OC(=O)N(C)C[C@@H]2OCc3ccccc3-c3c(n(C)c4ccccc34)C(=O)N([C@@H](C)CO)C[C@H]2C)cc1,-83.1*,-3.2,.,.,.,.,.,.
COc1ccc(-c2ccc([C@@H]3[C@H](CO)N4CCCCN(C(=O)Cc5ccccc5)C[C@@H]34)cc2)cc1,-30.4,-1.8,98.7*,.,104.3*,78.0,26.4,105.6*
COc1cccc(-c2ccc([C@@H]3[C@@H](CO)N4CCCCN(C(=O)Cc5ccncc5)C[C@H]34)cc2)c1,-30.9,-0.3,114.3*,.,101.9*,38.4,24.6,38.2*

# Compound activity from PubChem BioAssay.
